Assay results: ChEMBL document CHEMBL1121602, “Analogues of 8-[[6-(diethylamino) hexyl]amino]-6-methoxy-4-methylquinoline as candidate antileishmanial agents” (1980)
Calls of active or inactive are those of the source. The rule behind the calls is not given here.

Legend:
[1] = system: Cricetinae gen. sp.; experiment: Antileishmanial activity against Leishmania donovani in hamsters at a concentration of 52 mg/kg; type: functional
Outline: (§1)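 L. donovani infection in hamsters, following an earlier-cited protocol. Meglumine antimoniate was the reference drug. A G index, the activity of each test agent relative to the reference, was calculated from the dose-response data.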

[2] = G index = SD90 for meglumine antimoniate / SD90 for the compound; type: functional; outline: as §1
[3] = system: Cricetinae gen. sp.; experiment: Antileishmanial activity against Leishmania donovani in hamsters at a concentration of 13 mg/kg; type: functional; outline: as §1
[4] = system: Cricetinae gen. sp.; experiment: Antileishmanial activity against Leishmania donovani in hamsters at a concentration of 0.81 mg/kg; type: functional; outline: as §1
[5] = system: Cricetinae gen. sp.; experiment: Antileishmanial activity against Leishmania donovani in hamsters at a concentration of 13 mg/kg (toxic); type: functional; outline: as §1
[6] = system: Cricetinae gen. sp.; experiment: Antileishmanial activity against Leishmania donovani in hamsters at a concentration of 0.20 mg/kg; type: functional; settings: dose 0.2 mg/kg; outline: as §1
[7] = system: Cricetinae gen. sp.; experiment: Antileishmanial activity against Leishmania donovani in hamsters at a concentration of 0.05 mg/kg; type: functional; outline: as §1
[8] = system: Cricetinae gen. sp.; experiment: Antileishmanial activity against Leishmania donovani in hamsters at a concentration of 0.81 mg/kg; I = inactive; type: functional, organism-based; set-up: dose 0.81 mg/kg; outline: as §1
[9] = system: Cricetinae gen. sp.; experiment: Antileishmanial activity against Leishmania donovani in hamsters at a concentration of 13 mg/kg; I = inactive; type: functional, organism-based; set-up: dose 13 mg/kg; outline: as §1
[10] = system: Cricetinae gen. sp.; experiment: Antileishmanial activity against Leishmania donovani in hamsters at a concentration of 208 mg/kg.; type: functional; outline: as §1

Row | SMILES | Supression [1] | G Index [2] | Supression [3] | Supression [4] | Supression [5] | Supression [6] | Supression [7] | Supression [8] | Supression [9] | Supression [10]
1 | CCN(CCO)CCCCCCNc1cc(OC)cc2c(C)ccnc12.Cl | 95.4% | 3.4 | 79.2% | – | – | – | – | – | – | –
2 | COc1cc(NCCCCCC(C)NC(C)C)c2nccc(C)c2c1.Cl (stereo unspecified) | – | 300 | – | 100% | 95.4% | 97.3% | – | – | – | –
3 | CCN(CC)CCCCCNc1cc(OC)cc2c(C)ccnc12 | 100% | 178 | 100% | 100% | – | 91.5% | – | – | – | –
4 | COc1cc(NCCCCCCNCCO)c2nccc(C)c2c1.Cl | – | 300 | 99.9% | – | – | – | – | – | – | –
5 | COc1cc(NCCCCCCN(C(C)C)C(C)C)c2nccc(C)c2c1.Cl.Cl | – | 310 | 97.5% | 100% | – | 97.4% | 20.2% | – | – | –
6 | CCN(CC)CCCCCCNc1cc(OC)cc2c(C)ccnc12 [SITAMAQUINE] | – | 474 | – | 100% | – | 99.6% | 83.7% | – | – | –
7 | CCCN(CCC)CCCCCCNc1cc(OC)cc2c(C)ccnc12.Cl | – | 333 | – | 99.9% | – | 99.9% | 31% | – | – | –
8 | CCN(C(C)C)C(C)CCCCCNc1cc(OC)cc2c(C)ccnc12.Cl.Cl (stereo unspecified) | – | – | – | 100% | 95.4% | 97.3% | – | – | – | –
9 | CCN(CC)CCCCCCNc1cc(OC)c(OC)c2c(C)ccnc12.Cl.Cl | – | 401 | 99.9% | 100% | – | 100% | 68% | – | – | –
10 | COc1cc(NCCCCCCNC2CCC2)c2nccc(C)c2c1.Cl | 100% | 188 | 100% | 99.2% | – | – | – | – | – | –
11 | CCN(CC)CCCCCCNc1cc(OC)cc2c(C)cc(O)nc12 | – | – | – | – | – | – | – | inactive | inactive | 62.8%
12 | CCN(CC)CCCCCCCNc1cc(OC)cc2c(C)ccnc12.Cl.Cl | – | 96.8 | 100% | 99.8% | – | 73.1% | – | – | – | –
